In ChEMBL document CHEMBL1777685, “Biological evaluation of novel benzisoxazole derivatives as PPARδ agonists” (Bioorg Med Chem, 2011):
The source made the active and inactive calls. The rule behind the calls is not given here.

Tests used:
[1] = biological target: T1, Peroxisome proliferator-activated receptor alpha (Homo sapiens, UniProt Q07869); assay: Agonist activity at human PPARalpha-LBD expressed in CV1 cells co-transfected with Gal4 after 40 hrs by luciferase based transactivation assay; type: functional, cell-based, CV-1
T1 sequence (Q07869 whole entry): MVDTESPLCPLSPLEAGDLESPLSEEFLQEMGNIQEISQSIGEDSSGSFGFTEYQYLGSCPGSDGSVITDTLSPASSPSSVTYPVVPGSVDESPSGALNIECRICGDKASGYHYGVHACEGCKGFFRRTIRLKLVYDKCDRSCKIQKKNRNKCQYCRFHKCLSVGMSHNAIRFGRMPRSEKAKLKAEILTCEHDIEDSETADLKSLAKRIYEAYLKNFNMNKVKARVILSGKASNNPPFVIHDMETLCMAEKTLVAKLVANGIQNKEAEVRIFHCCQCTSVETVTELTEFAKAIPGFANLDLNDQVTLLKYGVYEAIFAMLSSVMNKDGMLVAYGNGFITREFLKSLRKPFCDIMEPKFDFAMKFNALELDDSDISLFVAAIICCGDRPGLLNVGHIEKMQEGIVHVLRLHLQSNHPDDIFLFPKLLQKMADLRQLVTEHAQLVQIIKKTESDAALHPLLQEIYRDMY

[2] = biological target: T2, Peroxisome proliferator-activated receptor gamma (Homo sapiens, UniProt P37231); type: functional, cell-based, CV-1
T2 sequence (P37231 whole entry): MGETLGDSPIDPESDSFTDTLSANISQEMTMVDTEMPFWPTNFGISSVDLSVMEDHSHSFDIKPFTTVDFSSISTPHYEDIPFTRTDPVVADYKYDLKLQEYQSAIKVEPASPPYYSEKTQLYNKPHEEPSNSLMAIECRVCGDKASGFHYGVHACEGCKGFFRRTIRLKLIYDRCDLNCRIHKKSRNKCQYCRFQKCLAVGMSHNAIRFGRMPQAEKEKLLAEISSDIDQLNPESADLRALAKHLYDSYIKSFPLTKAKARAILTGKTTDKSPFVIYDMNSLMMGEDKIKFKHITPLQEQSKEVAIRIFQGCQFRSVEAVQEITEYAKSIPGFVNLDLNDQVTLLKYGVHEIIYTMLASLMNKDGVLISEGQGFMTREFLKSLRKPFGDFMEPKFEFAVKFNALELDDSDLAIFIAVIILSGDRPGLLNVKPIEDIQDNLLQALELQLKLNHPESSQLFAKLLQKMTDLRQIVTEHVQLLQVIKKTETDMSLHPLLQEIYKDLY

[3] = biological target: T3, Peroxisome proliferator-activated receptor delta (Homo sapiens, UniProt Q03181); assay: Agonist activity at human PPARdelta-LBD expressed in CV1 cells co-transfected with Gal4 after 40 hrs by luciferase based transactivation assay; type: functional, cell-based, CV-1
T3 sequence (Q03181 whole entry): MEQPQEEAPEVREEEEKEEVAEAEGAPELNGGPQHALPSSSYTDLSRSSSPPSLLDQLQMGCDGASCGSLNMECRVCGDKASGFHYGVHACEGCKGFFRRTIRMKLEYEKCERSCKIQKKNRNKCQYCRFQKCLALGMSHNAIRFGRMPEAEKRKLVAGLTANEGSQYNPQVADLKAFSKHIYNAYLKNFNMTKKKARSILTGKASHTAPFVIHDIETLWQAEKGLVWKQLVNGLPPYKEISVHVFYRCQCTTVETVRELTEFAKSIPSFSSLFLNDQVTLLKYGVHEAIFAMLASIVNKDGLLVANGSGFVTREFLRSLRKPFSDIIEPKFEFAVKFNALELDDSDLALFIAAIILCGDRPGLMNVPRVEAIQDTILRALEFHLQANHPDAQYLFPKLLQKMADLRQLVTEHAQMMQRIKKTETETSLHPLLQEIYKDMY

Rattus norvegicus [4] = species: Rattus norvegicus; assay: Induction of oligodendrocyte precursor cell differentiation isolated from Wistar rat fetal brain cortex at 0.1 uM after 3 days by anti O1-antibody immunostaining method; type: functional
Rattus norvegicus [5] = species: Rattus norvegicus; assay: Induction of oligodendrocyte precursor cell differentiation isolated from Wistar rat fetal brain cortex at 0.01 uM after 3 days by anti O1-antibody immunostaining method; type: functional
Procedure, shortened: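 Primary mixed cultures from fetal Wistar rat cortex, with OPCs enriched on a Percoll gradient. Cells seeded at 1 × 10⁴/cover glass and cultured 4 days at 37 °C, 5% CO₂, then exposed to compound in DMSO (0.01% final) for 3 days; vehicle control 0.01% DMSO. Anti-O1 immunostaining, random images; stained area measured and given relative to control mean (100%).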

Rattus norvegicus [6] = species: Rattus norvegicus; assay: Induction of oligodendrocyte precursor cell differentiation isolated from Wistar rat fetal brain cortex at 0.03 uM after 3 days by anti O1-antibody immunostaining method; type: functional

Structure (SMILES) | EC50 [1] | EC50 [2] | EC50 [3] | Activity (Rattus norvegicus [4]) | Activity (Rattus norvegicus [5]) | Activity (Rattus norvegicus [6])
Cc1oc(-c2ccccc2)nc1CCc1noc2cc(OC(C)(C)C(=O)O)ccc12 | 12.9 µM | 20.8 µM | 14900 nM |  |  | 
CCCc1oc(-c2ccccc2)nc1CCc1noc2cc(OC(C)(C)C(=O)O)ccc12 | 13.2 µM | 19.1 µM | 9800 nM |  |  | 
Cc1cc(SCc2sc(-c3ccc(C(F)(F)F)cc3)nc2C)ccc1OCC(=O)O |  |  |  | Active | Active | Active
CC(C)c1oc(-c2ccccc2C(F)(F)F)nc1CCc1noc2cc(OC(C)(C)C(=O)O)ccc12 | > 10 µM | > 10 µM | > 10000 nM |  |  | 
CC(C)(Oc1ccc2c(CCc3nc(-c4ccccc4Cl)oc3C(C)(C)C)noc2c1)C(=O)O | > 10 µM | > 10 µM | > 10000 nM |  |  | 
CC(C)c1oc(-c2c(Cl)cccc2Cl)nc1CCc1noc2cc(OC(C)(C)C(=O)O)ccc12 | > 10 µM | > 10 µM | > 10000 nM |  |  | 
Cc1cc2c(CCc3nc(-c4ccc(Cl)cc4Cl)oc3C(C)C)noc2cc1OCC(=O)O |  |  |  | Active |  | 
CCc1oc(-c2ccccc2)nc1CCc1noc2cc(OC(C)(C)C(=O)O)ccc12 | 14.7 µM | 25.1 µM | 6700 nM |  |  | 
COc1ccc(CC2SC(=O)NC2=O)cc1C(=O)NCc1ccc(C(F)(F)F)cc1 (centres undefined) |  |  | > 10000 nM | inactive |  | 

Now from value to compound, other results behind:

EC50 [1] | EC50 [2] | EC50 [3] | Structure (SMILES) | Activity (Rattus norvegicus [4]) | Activity (Rattus norvegicus [5]) | Activity (Rattus norvegicus [6])
10.4 µM | 14.6 µM | 900 nM | CC(C)c1oc(-c2ccccc2O)nc1CCc1noc2cc(OC(C)(C)C(=O)O)ccc12 |  |  | 
3.3 µM | 2.6 µM | 700 nM | CCCCc1ccc(-c2nc(CCc3noc4cc(OC(C)(C)C(=O)O)ccc34)c(C(C)C)o2)cc1 |  |  | 
0.2 µM | 0.91 µM | 11 nM | Cc1cc2c(CCc3sc(-c4ccc(C(F)(F)F)cc4)nc3C(C)C)noc2cc1OC(C)(C)C(=O)O | Active | Active | Active
13.9 µM | 26.4 µM | 5400 nM | CCCc1oc(-c2ccccc2Cl)nc1CCc1noc2cc(OC(C)(C)C(=O)O)ccc12 |  |  | 
2.9 µM | 1 µM | 1200 nM | CC(C)c1oc(-c2ccc(C(C)(C)C)cc2)nc1CCc1noc2cc(OC(C)(C)C(=O)O)ccc12 |  |  | 
0.83 µM | 5.1 µM | 21 nM | CC(C)c1nc(-c2ccc(C(F)(F)F)cc2)sc1CCc1noc2cc(OC(C)(C)C(=O)O)ccc12 |  |  | 
8.6 µM | 26.3 µM | 100 nM | CC(C)c1oc(-c2ccc(Cl)cc2Cl)nc1CCc1noc2cc(OC(C)(C)C(=O)O)ccc12 |  |  | 
34.1 µM | 31.1 µM | 1300 nM | CC(C)c1oc(-c2ccccc2Cl)nc1CCc1noc2cc(OC(C)(C)C(=O)O)ccc12 |  |  | 
2.3 µM | 5.9 µM | 2000 nM | CCCCCCc1oc(-c2ccccc2Cl)nc1CCc1noc2cc(OC(C)(C)C(=O)O)ccc12 |  |  | 
